According to PMC6369923 (Journal of immunology (Baltimore, Md. : 1950), 2019):
Ends that are not written are not given here.

Tests used:
[1] = system: MRGPRX2 (HTLA-MRGPRX2 cells); conditions: cited from earlier work
[2] = treatment of hereditary angioedema; cited from earlier work
[3] = system: MRGPRX2 (HTLA-MRGPRX2 cells); test: Ca2+ mobilization in HTLA-MRGPRX2 cells; format: cell-based; conditions: compound 48/80 30 μg/mL, AG-30/5C 10 μM, Icatibant 30 μg/mL; FLIPR-Tetra; representative traces
Outline: (§1)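 HTLA cells (HEK-293T stably expressing β-arrestin2-TEV) were stably transfected with the MRGPRX2-Tango or MRGPRX4-Tango plasmid, and a single-cell-derived clone was checked for receptor expression by anti-FLAG flow cytometry. Cells were plated at 10^4 per well on collagen and grown 24 h at 37°C, then loaded with Calcium 6 dye for 2 h at 37°C. After 1 h equilibration at room temperature, test compound was added and fluorescence imaged every 1 s for 5 min on FLIPR-Tetra.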

[4] = system: MRGPRX2 (RBL-MRGPRX2 cells); test: Ca2+ mobilization in RBL-MRGPRX2 cells; format: cell-based; conditions: PTx 100 ng/mL, 16 h, Indo-1, agonist compound 48/80 1 μg/mL, AG-30/5C 1 μM or Icatibant 20 μg/mL, representative traces
[5] = system: MRGPRX2 (RBL-2H3 cells stably expressing MRGPRX2); test: RBL-MRGPRX2 degranulation; format: cell-based
Outline: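 RBL-2H3 cells stably expressing MRGPRX2 were kept in 1 mg/mL G418. Cells were seeded at 5 × 10^4 per well and cultured overnight with or without pertussis toxin (100 ng/mL, 16 h), then washed twice into HEPES buffer with 0.1% BSA. Optional resveratrol was 100 μM for 5 min. Cells were stimulated with test compound for 30 min at 37°C, and β-hexosaminidase release was measured with 1 mM PNAG (1 h, 37°C) at A405 as percent of total.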

MRGPRX2 (human MC) = conditions: cited from earlier work
[6] = mice; cited from earlier work
MRGPRX2 = conditions: LL-37 as agonist; cited from earlier work
[7] = system: MRGPRX4 (HTLA-MRGPRX4 cells); test: Tango assay; format: cell-based; conditions: nateglinide 30 μM, 16 h, 37°C, three experiments
Outline: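 Tango line from HTLA cells (HEK-293T with β-arrestin2-TEV) stably transfected with MRGPRX4-Tango, single-cell cloned, surface FLAG confirmed by flow. Cells plated at 50,000/well on poly-L-lysine in triplicate, antibiotic-free medium, 6 h at 37°C, then agonist 16 h at 37°C; Bright-Glo luminescence. Ca2+ traces: Calcium 6 loading 2 h 37°C, 1 h room-temperature equilibration, FLIPR imaging every 1 s over 5 min.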

[8] = system: MRGPRX4 (HTLA-MRGPRX4 cells); test: Ca2+ mobilization in HTLA-MRGPRX4 cells; format: cell-based; conditions: nateglinide 30 μM, AG-30/5C 10 μM, compound 48/80 30 μg/mL; FLIPR-Tetra; representative traces
Outline: as §1

[9] = system: MRGPRX2 (HTLA-MRGPRX2 cells); test: Tango assay; format: cell-based; conditions: resveratrol 100 μM, 5 min
Outline: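 HTLA cells (HEK-293T expressing β-arrestin2-TEV) stably transfected with MRGPRX2-Tango; single-cell clone, surface FLAG checked by flow. 50,000 cells/well on poly-L-lysine, triplicate, antibiotic-free medium, 6 h at 37°C; resveratrol 100 μM 5 min where used, then agonist 16 h at 37°C; Bright-Glo luminescence. Ca2+: Calcium 6 dye 2 h 37°C, 1 h room temperature, FLIPR read every 1 s for 5 min. Mean ± SEM, three experiments.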

[10] = system: IgE-mediated MC degranulation; conditions: cited from earlier work
[11] = system: LAD2 cells (human MC line, endogenously expressing MRGPRX2); test: LAD2 degranulation; format: cell-based; conditions: resveratrol 100 μM, 5 min, 30 min
Outline: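 LAD2 cells were grown in StemPro-34 with rhSCF (100 ng/mL), washed, and seeded at 10^4 per well in HEPES buffer with 0.1% BSA. Where used, resveratrol pretreatment was 100 μM for 5 min, followed by stimulation with test compound for 30 min at 37°C. Supernatant or Triton X-100 lysate of unstimulated cells (total) was incubated with 1 mM PNAG for 1 h at 37°C, stopped with carbonate buffer, and read at A405. Result is percent β-hexosaminidase release; three experiments.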

Icatibant
β-arrestin-mediated gene expression (literature) ([1]; HTLA cells expressing MRGPRX2-Tango): does not activate β-arrestin-mediated gene expression
injection site pseudo-allergic drug reaction [2]: injection site pseudo-allergic drug reaction in nearly every patient
peak Ca2+ mobilization, high concentration [3]: induced Ca^2+ mobilization although the peak was much shorter than compound 48/80
effect of pertussis toxin on agonist-induced Ca2+ mobilization [4]: completely blocked Icatibant-induced degranulation but not Ca^2+ mobilization
effect of pertussis toxin on agonist-induced degranulation ([5]; RBL-MRGPRX2, PTx 100 ng/mL, 16 h, agonist compound 48/80 1 μg/mL or AG-30/5C 1 μM (p ≤ 0.001), or Icatibant 20 μg/mL): completely blocked
MC degranulation via MRGPRX2 (literature) (MRGPRX2 (human MC)): promotes MC degranulation via MRPGRX2

LL-37
vaccine adjuvant activity [6]: safe and effective vaccine adjuvant in mice
receptor phosphorylation, desensitization and internalization (MRGPRX2): resistant to phosphorylation, desensitization and internalization
activation of human MC via MRGPRX2 (literature) (MRGPRX2 (human MC)): activate human MC

CC(C)[C@H]1CC[C@H](C(=O)N[C@H](Cc2ccccc2)C(=O)O)CC1 [nateglinide]
β-arrestin-mediated gene expression via MRGPRX4 (Tango), in words ([7]; AG-30/5C 10 μM, compound 48/80 30 μg/mL): induces β-arrestin-mediated gene expression
increase in β-arrestin-mediated gene expression via MRGPRX4 [7]: > 100 fold
Ca2+ mobilization via MRGPRX4 [8]: causes an increase in Ca^2+ mobilization

Oc1ccc(/C=C/c2cc(O)cc(O)c2)cc1 [resveratrol]
inhibition of constitutive MRGPRX2-mediated Tango ([1]; NIH Clinical Collection library (NCC-1) screen): inhibitor of constitutive MRGPRX2-mediated Tango
effect on AG-30/5C Tango response ([9]; AG-30/5C 10 μM overnight): no effect on Tango
inhibition of compound 48/80-induced β-arrestin gene expression (Tango) ([9]; compound 48/80 3.0, 10 and 20 μg/mL overnight): significant (p≤ 0.01 and p≤ 0.001) inhibition
inhibition of IgE-mediated MC degranulation [10]: activates sirtuin 1 (sirt1) to inhibit IgE-mediated MC degranulation
inhibition of Icatibant-induced degranulation, RBL-MRGPRX2 ([5]; resveratrol 100 μM, 5 min, Icatibant 20 μg/mL, 30 min): significant (p≤ 0.05 and p≤ 0.001) inhibition
inhibition of compound 48/80- and AG-30/5C-induced degranulation, RBL-MRGPRX2 ([5]; resveratrol 100 μM, 5 min, compound 48/80 1 μg/mL or AG-30/5C 1 μM, 30 min): significantly (p ≤0.05, 0.01 and 0.001) reduced degranulation
inhibition of Icatibant-induced degranulation, LAD2 ([11]; Icatibant 20 μg/mL): significant (p≤ 0.05 and p≤ 0.001) inhibition
inhibition of compound 48/80- and AG-30/5C-induced degranulation, LAD2 ([11]; compound 48/80 1 μg/mL or AG-30/5C 1 μM): significantly (p ≤0.05, 0.01 and 0.001) reduced degranulation

human β-defensin 3: host defense peptide (GIINTLQKYYCRVRGGRCAVLSCLPKEEQIGKCSTRGRKCCRRKK; ends and bridges not checked; cysteine pairing not given here; UniProt P81534 23-67, looked up)
effect of PTx on MC degranulation and Ca2+ mobilization (literature) (MRGPRX2 (human MC)): inhibits MC degranulation in response to host defense peptide, human β-defensin 3 without affecting Ca^2+ mobilization
